# Measurements: ChEMBL document CHEMBL5096186, “Design, Synthesis, and Biological Evaluation of Novel Pyrimido[4,5-b]indole Derivatives Against Gram-Negative Multidrug-Resistant Pathogens” (J Med Chem, 2021)
# Legend:
# [1] = test system: Staphylococcus epidermidis; test: Antibacterial activity against methicillin-resistant Staphylococcus epidermidis strains 15 1 to 4 assessed as reduction in bacterial growth incubated for 18 to 20 hrs by CLSI based microdilution method; assay type: functional; settings: time 18-20 hrs
# Method in brief: (§1)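 Broth microdilution per CLSI. Compounds dissolved in DMSO (levofloxacin and meropenem in water) as 64 μg/mL stock, then serial twofold dilutions in broth giving 64 to 0.008 μg/mL. […] Clinical isolates tested as several strains per group; racemic GP-1 served as positive control; values given as MIC ranges.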
# Escherichia coli [2] = test: Antibacterial activity against Escherichia coli ATCC 35218 strains 15 1 to 3 assessed as reduction in bacterial growth incubated for 18 to 20 hrs by CLSI based microdilution method; assay type: functional; settings: time 18-20 hrs
# Method in brief: (§2)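 CLSI broth microdilution. Compounds in DMSO (levofloxacin and meropenem in water), serial twofold dilutions in broth, 64 to 0.008 μg/mL. […] Results reported as MIC ranges across strains.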
# Staphylococcus aureus [3] = test: Antibacterial activity against methicillin-sensitive Staphylococcus aureus strains 15 1 to 4 assessed as reduction in bacterial growth incubated for 18 to 20 hrs by CLSI based microdilution method; assay type: functional; settings: time 18-20 hrs; method in brief: as §1
# Pseudomonas aeruginosa [4] = test: Antibacterial activity against multidrug resistant Pseudomonas aeruginosa strains 15 1 to 3 assessed as reduction in bacterial growth incubated for 18 to 20 hrs by CLSI based microdilution method; assay type: functional; settings: time 18-20 hrs; method in brief: as §1
# [5] = test system: Staphylococcus epidermidis; test: Antibacterial activity against methicillin-sensitive Staphylococcus epidermidis strains 15 1 to 4 assessed as reduction in bacterial growth incubated for 18 to 20 hrs by CLSI based microdilution method; assay type: functional; settings: time 18-20 hrs; method in brief: as §1
# Staphylococcus aureus [6] = test: Antibacterial activity against methicillin-resistant Staphylococcus aureus strains 15 1 to 4 assessed as reduction in bacterial growth incubated for 18 to 20 hrs by CLSI based microdilution method; assay type: functional; settings: time 18-20 hrs; method in brief: as §1
# Escherichia coli [7] = test: Antibacterial activity against ESBL-producing Escherichia coli ATCC 35218 strains 15 1 to 3 assessed as reduction in bacterial growth incubated for 18 to 20 hrs by CLSI based microdilution method; assay type: functional; settings: time 18-20 hrs; method in brief: as §2
# [8] = Metabolic stability in human liver microsome assessed as elimination half life at 0.1 uM in presence of NADPH incubated upto 60 mins by LC-MS/MS analysis; assay type: ADME; settings: liver microsomes, read-out: beta t1/2
# Method in brief: (§3)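 Compound at 0.1 μM final, in 0.01% DMSO with 0.005% BSA. Incubated with rat or human liver microsomes at 0.33 mg/mL in 0.1 M Tris-HCl, pH 7.4, with 5 mM MgCl₂ and 1 mM NADPH, at 37 °C. Samples at 0, 7, 17, 30 and 60 min quenched with cold methanol and analysed by LC-MS/MS. Half-life, Cl_int and MF% derived as previously described.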
# Klebsiella pneumoniae [9] = test: Antibacterial activity against KPC2-producing multidrug resistant Klebsiella pneumoniae assessed as reduction in bacterial growth incubated for 18 to 20 hrs by CLSI based microdilution method; assay type: functional; settings: time 18-20 hrs; method in brief: as §1
# [10] = Metabolic stability in human liver microsome assessed as metabolic bioavailability at 0.1 uM in presence of NADPH incubated upto 60 mins by LC-MS/MS analysis; assay type: ADME; settings: liver microsomes; method in brief: as §3
# [11] = target: Voltage-gated inwardly rectifying potassium channel KCNH2 (Homo sapiens, UniProt Q12809); test: Inhibition of hERG potassium channel assessed as […] at -80 mV holding potential incubated for 120 seconds by whole cell-automated voltage clamp analysis assay; assay type: toxicity
# Chain of Voltage-gated inwardly rectifying potassium channel KCNH2 (Q12809 whole entry): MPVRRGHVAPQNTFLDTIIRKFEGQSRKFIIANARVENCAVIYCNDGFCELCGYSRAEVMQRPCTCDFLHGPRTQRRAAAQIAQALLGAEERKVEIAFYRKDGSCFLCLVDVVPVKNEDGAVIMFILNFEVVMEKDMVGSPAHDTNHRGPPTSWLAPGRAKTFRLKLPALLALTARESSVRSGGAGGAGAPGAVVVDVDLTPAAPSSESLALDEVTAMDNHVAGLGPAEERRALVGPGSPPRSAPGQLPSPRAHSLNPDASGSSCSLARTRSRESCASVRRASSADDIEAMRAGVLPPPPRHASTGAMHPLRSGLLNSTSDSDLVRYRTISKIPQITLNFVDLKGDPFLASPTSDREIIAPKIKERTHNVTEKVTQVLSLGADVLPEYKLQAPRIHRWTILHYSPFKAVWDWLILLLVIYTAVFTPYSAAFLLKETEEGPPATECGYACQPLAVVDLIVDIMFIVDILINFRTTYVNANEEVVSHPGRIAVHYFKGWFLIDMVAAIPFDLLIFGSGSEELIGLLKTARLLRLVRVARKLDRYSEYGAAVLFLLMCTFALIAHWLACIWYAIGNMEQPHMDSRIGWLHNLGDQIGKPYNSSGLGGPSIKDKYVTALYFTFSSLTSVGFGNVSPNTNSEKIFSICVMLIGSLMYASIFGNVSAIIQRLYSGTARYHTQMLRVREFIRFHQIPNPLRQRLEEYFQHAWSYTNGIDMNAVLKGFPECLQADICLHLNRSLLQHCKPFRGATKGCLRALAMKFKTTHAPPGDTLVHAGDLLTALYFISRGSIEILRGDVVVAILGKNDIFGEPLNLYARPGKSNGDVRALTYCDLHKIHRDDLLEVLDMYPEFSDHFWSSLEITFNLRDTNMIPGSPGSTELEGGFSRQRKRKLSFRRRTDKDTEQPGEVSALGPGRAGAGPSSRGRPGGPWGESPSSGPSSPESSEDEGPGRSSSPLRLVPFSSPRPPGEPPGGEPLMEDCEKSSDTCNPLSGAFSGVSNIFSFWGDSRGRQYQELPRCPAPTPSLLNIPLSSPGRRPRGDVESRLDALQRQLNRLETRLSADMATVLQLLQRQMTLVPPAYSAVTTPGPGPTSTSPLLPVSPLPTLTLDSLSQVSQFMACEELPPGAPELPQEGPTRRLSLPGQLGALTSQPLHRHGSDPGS
# Method in brief: (§4)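 Automated whole-cell patch clamp, holding potential −80 mV. Voltage protocol applied every 20 s. Baseline set with external solution containing 0.1% DMSO and stabilised 3 min. Compound applied until steady state, at least 3 min, then washout. Maximum tested concentration 40 μM, or 3 μM for cisapride as positive control.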
# Klebsiella pneumoniae [12] = test: Antibacterial activity agains wild type Klebsiella pneumoniae ATCC BAA-1705 assessed as reduction in bacterial growth incubated for 18 to 20 hrs by CLSI based microdilution method; assay type: functional; settings: time 18-20 hrs; method in brief: as §2
# [13] = Metabolic stability in rat liver microsome assessed as elimination half life at 0.1 uM in presence of NADPH incubated upto 60 mins by LC-MS/MS analysis; assay type: ADME; settings: liver microsomes, read-out: beta t1/2; method in brief: as §3
# [14] = Metabolic stability in rat liver microsome assessed as intrinsic clearance at 0.1 uM in presence of NADPH incubated upto 60 mins by LC-MS/MS analysis; assay type: ADME; settings: microsomes, 1 h; method in brief: as §3
# Acinetobacter baumannii [15] = test: Antibacterial activity agains OXA23-producing multidrug resistant Acinetobacter baumannii assessed as reduction in bacterial growth incubated for 18 to 20 hrs by CLSI based microdilution method; assay type: functional; settings: time 18-20 hrs; method in brief: as §1
# [16] = target: hERG (KCNH2) potassium channel (Homo sapiens, UniProt Q12809); test: Inhibition of hERG potassium channel assessed as maximum inhibition rate at 40 uM at -80 mV holding potential incubated for 120 seconds by whole cell-automated voltage clamp analysis assay relative to control; assay type: toxicity; settings: time 120 sec; method in brief: as §4
# Chain of hERG (KCNH2) potassium channel (Q12809 whole entry): as above
# Pseudomonas aeruginosa [17] = test: Antibacterial activity against wild type Pseudomonas aeruginosa ATCC 27853 assessed as reduction in bacterial growth incubated for 18 to 20 hrs by CLSI based microdilution method; assay type: functional; settings: time 18-20 hrs; method in brief: as §2
# Pseudomonas aeruginosa [18] = test: Antibacterial activity against IMP4-producing multidrug resistant Pseudomonas aeruginosa assessed as reduction in bacterial growth incubated for 18 to 20 hrs by CLSI based microdilution method; assay type: functional; settings: time 18-20 hrs; method in brief: as §1
# [19] = Metabolic stability in rat liver microsome assessed as metabolic bioavailability at 0.1 uM in presence of NADPH incubated upto 60 mins by LC-MS/MS analysis; assay type: ADME; settings: liver microsomes; method in brief: as §3
# Escherichia coli [20] = test: Antibacterial activity against ESBL-producing multidrug resistant Escherichia coli assessed as reduction in bacterial growth incubated for 18 to 20 hrs by CLSI based microdilution method; assay type: functional; settings: time 18-20 hrs; method in brief: as §1
# Klebsiella pneumoniae [21] = test: Antibacterial activity agains wild type Klebsiella pneumoniae ATCC BAA-2470 assessed as reduction in bacterial growth incubated for 18 to 20 hrs by CLSI based microdilution method; assay type: functional; settings: time 18-20 hrs; method in brief: as §1
# Acinetobacter baumannii [22] = test: Antibacterial activity against wild type Acinetobacter baumannii NCTC 13304 assessed as reduction in bacterial growth incubated for 18 to 20 hrs by CLSI based microdilution method; assay type: functional; settings: time 18-20 hrs; method in brief: as §1
# Escherichia coli [23] = test: Antibacterial activity against multidrug resistant wild type Escherichia coli NCTC 13353 assessed as reduction in bacterial growth incubated for 18 to 20 hrs by CLSI based microdilution method; assay type: functional; settings: time 18-20 hrs; method in brief: as §1
# [24] = Metabolic stability in human liver microsome assessed as intrinsic clearance at 0.1 uM in presence of NADPH incubated upto 60 mins by LC-MS/MS analysis; assay type: ADME; settings: microsomes, 1 h; method in brief: as §3
# Escherichia coli [25] = test: Antibacterial activity against multidrug resistant wild type Escherichia coli ATCC BAA-2340 assessed as reduction in bacterial growth incubated for 18 to 20 hrs by CLSI based microdilution method; assay type: functional; settings: time 18-20 hrs; method in brief: as §1
# [26] = Volume of distribution at the steady state in Sprague-Dawley rat at 4 mg/kg, iv measured upto 24 hrs by LC-MS/MS analysis; assay type: ADME, organism-based; settings: in vivo, read-out: Vdss
# Method in brief: (§5)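 Male Sprague-Dawley rats, n = 3 per group, single intravenous dose. For 4 mg/kg: 180–280 g rats, vehicle 5% DMSO + 5% EtOH + 40% PEG300 + 50% saline, blood from the retrobulbar vein at 0.05–24 h. For 5 and 20 mg/kg: 180–300 g rats, vehicle 5% DMSO + 5% solutol + 90% saline, sampled at 0.083–24 h. Plasma quantified by LC/MS/MS. Parameters from mean plasma concentration by noncompartmental analysis; values are mean ± standard deviation.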
# [27] = Clearance in Sprague-Dawley rat at 4 mg/kg, iv measured upto 24 hrs by LC-MS/MS analysis; assay type: ADME, organism-based; settings: in vivo; method in brief: as §5
# [28] = Elimination half life in Sprague-Dawley rat at 4 mg/kg, iv measured upto 24 hrs by LC-MS/MS analysis; assay type: ADME, organism-based; settings: in vivo, read-out: beta t1/2 (converted); method in brief: as §5
# [29] = MRT in Sprague-Dawley rat at 4 mg/kg, iv measured upto 24 hrs by LC-MS/MS analysis; assay type: ADME, organism-based; settings: in vivo; method in brief: as §5
# [30] = AUC (0 to infinity) in Sprague-Dawley rat at 4 mg/kg, iv measured upto 24 hrs by LC-MS/MS analysis; assay type: ADME, organism-based; design: time < 24 hrs, dose 4 mg/kg, route iv; settings: in vivo; method in brief: as §5
Compound,MIC [1],MIC (Escherichia coli [2]),MIC (Staphylococcus aureus [3]),MIC (Pseudomonas aeruginosa [4]),MIC [5],MIC (Staphylococcus aureus [6]),MIC (Escherichia coli [7]),half-life at 0.1 µM [8],MIC (Klebsiella pneumoniae [9]),"Fh at 1 h, 0.1 µM [10]",IC50 [11],MIC (Klebsiella pneumoniae [12]),half-life at 0.1 µM [13],CLH [14],MIC (Acinetobacter baumannii [15]),"inhibition at 2 min, 40 µM [16]",MIC (Pseudomonas aeruginosa [17]),MIC (Pseudomonas aeruginosa [18]),"Fh at 1 h, 0.1 µM [19]",MIC (Escherichia coli [20]),further results
CNc1cc(F)cc2c1[nH]c1nc(Oc3cnc(C)nc3)nc(N3CC(=CCN)C3)c12,0.25 µg/mL,0.5 µg/mL,0.5 µg/mL,≥ 16 µg/mL,0.25 µg/mL,0.5 µg/mL,8 µg/mL,,,,,,,,,,,,,,
CNc1cc(F)cc2c1[nH]c1nc(Oc3cnc(C)nc3)nc(N3CC(=C(CN)C(C)C)C3)c12,,0.03 µg/mL,< 0.008 µg/mL,1 µg/mL,< 0.008 µg/mL,,0.125 µg/mL,38 min,2 µg/mL,26.2%,> 40 µM,4 µg/mL,17.8 min,118.3 mL/min/g,0.5 µg/mL,26.5%,2 µg/mL,4 µg/mL,27.3%,1 µg/mL,MIC (Klebsiella pneumoniae [21]): 2 µg/mL; MIC (Acinetobacter baumannii [22]): 0.5 µg/mL; MIC (Escherichia coli [23]): 0.5 µg/mL; CLH [24]: 55.2 mL/min/g; MIC (Escherichia coli [25]): 0.5 µg/mL
CCCC(CN)=C1CN(c2nc(Oc3cnc(C)nc3)nc3[nH]c4c(NC)cc(F)cc4c23)C1,,0.06 µg/mL,< 0.008 µg/mL,2 µg/mL,< 0.008 µg/mL,,0.125 µg/mL,47.5 min,4 µg/mL,30.7%,51.5 µM,8 µg/mL,24.9 min,84.4 mL/min/g,0.5 µg/mL,50.6%,4 µg/mL,4 µg/mL,34.5%,1 µg/mL,Vd [26]: 22.5 L/kg; clearance [27]: 86.8 mL/min/kg; half-life [28]: 282 min; MRT [29]: 264 min; MIC (Klebsiella pneumoniae [21]): 4 µg/mL; MIC (Acinetobacter baumannii [22]): 1 µg/mL; MIC (Escherichia coli [23]): 0.5 µg/mL; CLH [24]: 44.3 mL/min/g; MIC (Escherichia coli [25]): 1 µg/mL; AUC(0-inf) [30]: 778 ng·h/mL
CNc1cc(F)cc2c1[nH]c1nc(Oc3cnc(C)nc3)nc(N3CC(=C(F)CN)C3)c12,0.015 µg/mL,0.06 µg/mL,0.015 µg/mL,> 16 µg/mL,0.125 µg/mL,0.015 µg/mL,0.25 µg/mL,,,,> 40 µM,,,,,3.2%,,,,,
CCC(CN)=C1CN(c2nc(Oc3cnc(CO)nc3)nc3[nH]c4c(NC)cc(F)cc4c23)C1,,0.25 µg/mL,< 0.008 µg/mL,> 4 µg/mL,< 0.008 µg/mL,,0.5 µg/mL,57.8 min,4 µg/mL,35%,> 40 µM,8 µg/mL,11.9 min,176.4 mL/min/g,1 µg/mL,30.9%,4 µg/mL,> 8 µg/mL,20.1%,1 µg/mL,MIC (Klebsiella pneumoniae [21]): 2 µg/mL; MIC (Acinetobacter baumannii [22]): 1 µg/mL; MIC (Escherichia coli [23]): 0.5 µg/mL; CLH [24]: 36.3 mL/min/g; MIC (Escherichia coli [25]): 1 µg/mL
CNc1cc(F)cc2c1[nH]c1nc(Oc3cnc(C)nc3)nc(N3CCC(=CCN)CC3)c12,0.25 µg/mL,> 2 µg/mL,1 µg/mL,≥ 16 µg/mL,0.25 µg/mL,0.5 µg/mL,8 µg/mL,,,,,,,,,,,,,,
